# Measurements collected from several papers.
# Protocols differ between the studies behind these lines.
# Target: Serine/threonine-protein kinase D3 (PRKD3, Homo sapiens, UniProt O94806)
# Residues used in one study (O94806 1-890): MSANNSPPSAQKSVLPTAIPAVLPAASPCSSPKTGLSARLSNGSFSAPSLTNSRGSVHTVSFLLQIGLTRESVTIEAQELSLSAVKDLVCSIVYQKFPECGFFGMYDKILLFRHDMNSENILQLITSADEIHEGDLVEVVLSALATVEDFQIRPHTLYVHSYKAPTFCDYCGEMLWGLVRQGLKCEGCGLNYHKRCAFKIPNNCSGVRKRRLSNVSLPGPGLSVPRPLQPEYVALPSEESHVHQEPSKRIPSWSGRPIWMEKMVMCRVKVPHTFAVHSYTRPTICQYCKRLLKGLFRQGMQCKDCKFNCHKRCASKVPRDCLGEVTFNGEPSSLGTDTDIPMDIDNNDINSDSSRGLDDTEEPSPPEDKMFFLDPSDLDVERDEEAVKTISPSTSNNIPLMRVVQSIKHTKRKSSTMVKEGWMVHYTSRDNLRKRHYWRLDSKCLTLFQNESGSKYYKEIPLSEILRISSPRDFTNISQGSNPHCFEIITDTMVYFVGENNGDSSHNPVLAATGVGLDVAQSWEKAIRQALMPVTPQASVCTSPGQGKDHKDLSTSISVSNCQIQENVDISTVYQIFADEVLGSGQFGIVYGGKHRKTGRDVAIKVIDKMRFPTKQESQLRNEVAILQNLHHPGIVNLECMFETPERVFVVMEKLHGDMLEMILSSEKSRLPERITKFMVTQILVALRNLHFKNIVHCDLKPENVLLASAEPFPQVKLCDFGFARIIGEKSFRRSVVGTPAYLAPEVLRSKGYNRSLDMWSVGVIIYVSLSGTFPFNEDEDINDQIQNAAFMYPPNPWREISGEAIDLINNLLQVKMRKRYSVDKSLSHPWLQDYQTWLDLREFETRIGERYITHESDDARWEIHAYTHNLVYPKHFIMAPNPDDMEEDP
Structure (SMILES),test,conditions,remaining binding [%]
O=C(c1ccc(Nc2nccc(-c3cc4ccccc4s3)n2)cc1)N1CCC(N2CCCC2)CC1,"binding, competition with immobilised ligand",1 µM,50
O=C(NCC1CCOCC1)c1n[nH]cc1NC(=O)c1c(F)cccc1F,"binding, competition with immobilised ligand",1 µM,97
F[C@@H]1CCN(c2nccc(-c3cnn4ncccc34)n2)C1,binding,1 µM,76
FC(F)(F)Oc1cccc(-c2cnc3ccc(-c4ccncc4)nn23)c1,"cell-free assay, competition with immobilised ligand",5 µM,100
c1cnn2ncc(-c3ccnc(N4CCC45COC5)n3)c2c1,binding,1 µM,71
COc1ccc2cc(OCC3(C(=O)O)CN(C(=O)c4ccc(F)cc4)C3)ccc2c1,"cell-free assay, competition with immobilised ligand",1 µM,91
CN(C)c1nccc(-c2cnn3ncccc23)n1,binding,1 µM,100
CCN1CCN(Cc2ccc(C(=O)Nc3ccc(C)c(Oc4ccc5c(c4)CC(=O)N5)c3)cc2C(F)(F)F)CC1,"binding, competition with immobilised ligand",1 µM,100
Nc1ncc2c(n1)-c1c([nH]c3ccc(C#CC4CC4)cc13)CCCC2,"binding, competition with immobilised ligand",1 µM,61
Cc1c[nH]c2nccc(Oc3c(F)cc(Nc4cc(Cl)nc(N)n4)cc3F)c12,"cell-free assay, competition with immobilised ligand",0.1 µM,100
Cc1cnc(Nc2ccc(C(=O)N3CCC(N4CCCC4)CC3)cc2)nc1-c1cc2ccccc2s1,"binding, competition with immobilised ligand",1 µM,37
CN(C)C(=O)Cn1cc(-c2nc(C3(c4ccc(-c5cnc(N)nc5)cc4)CC3)no2)cn1,"cell-free assay, competition with immobilised ligand",1 µM,92
C[C@H]1CCN(c2nccc(-c3cnn4ncccc34)n2)C1,binding,1 µM,59
COc1cnc(Nc2cccc(S(N)(=O)=O)c2)nc1N1CCN(c2ccccc2)CC1,"binding, competition with immobilised ligand",1 µM,96
Cc1nccc(COC(=O)N2C[C@@H]3[C@@H](CNC(=O)c4ccc5[nH]nnc5c4)[C@@H]3C2)n1,"cell-free assay, competition with immobilised ligand",1 µM,100
N[C@@H]1CCN(c2nccc(-c3cnn4ncccc34)n2)C1,binding,1 µM,100
O=C(NCCCN1CCOCC1)c1ccc(Nc2nccc(-c3cc4ccccc4s3)n2)cc1,"binding, competition with immobilised ligand",1 µM,32
COc1cccc(CNC(=O)c2nc3scc(COCc4ccc(C(=O)O)cc4)c3c(=O)[nH]2)c1,"cell-free assay, competition with immobilised ligand",1 µM,100
COc1ncc2cc3ccccc3nc2c1C#N,"cell-free assay, competition with immobilised ligand",5 µM,100
FC(F)(F)c1ccc2c(c1)nc(-c1cccnc1)n2C1CC1,"cell-free assay, competition with immobilised ligand",1 µM,100
Cc1cnn2ncc(-c3ccnc(N(C)C)n3)c2c1,binding,1 µM,98
